In ChEMBL document CHEMBL1641433, “Replacement of the double bond of antitubulin chalcones with triazoles and tetrazoles: Synthesis and biological evaluation” (Bioorg Med Chem Lett, 2011):
Each block holds one compound with its values, some of them ahead of it. Active and inactive are the calls of the source. The calls are words filed in the database; no cut-off is given here.

Assays:
SH-SY5Y [1] = test: Cytotoxicity against human SH-SY5Y cells assessed as cell viability at 10 uM after 48 hrs by MTT assay relative to control; format: functional; conditions: for viability at 10 µM: read-out: Activity
In short: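 Single-concentration screen: SH-SY5Y cells given 10 µM compound for 48 h. Viability read by MTT and expressed as % of untreated control. Mean ± SEM of three replicates.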

SH-SY5Y [2] = test: Cytotoxicity against human SH-SY5Y cells after 48 hrs by MTT assay; format: functional, cell-based
In short: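 SH-SY5Y neuroblastoma cells treated 48 h across a dose range. Viability/proliferation read by MTT. IC50 taken from dose–response curves, mean ± SEM of at least eight determinations from two separate experiments.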

SH-SY5Y [3] = test: Cell cycle arrest in human SH-SY5Y cells assessed as accumulation at S phase at 2 times IC50 concentration after 16 hrs by FACS analysis (reference value: 36 +/- 4%); format: functional
SH-SY5Y [4] = test: Cell cycle arrest in human SH-SY5Y cells assessed as accumulation at G0/G1 phase at 2 times IC50 concentration after 16 hrs by FACS analysis (reference value: 49 +/- 5.5%); format: functional
SH-SY5Y [5] = test: Cell cycle arrest in human SH-SY5Y cells assessed as accumulation at G2/M phase at 2 times IC50 concentration after 16 hrs by FACS analysis (reference value: 15 +/- 4.8%); format: functional
[6] = Inhibition of tubulin polymerization

Structure (SMILES): COc1cccc(-n2cc(C(=O)c3cc(OC)c(OC)c(OC)c3)nn2)c1
Activity (SH-SY5Y [1]): inactive

Structure (SMILES): COc1cc(C(=O)c2cn(-c3ccc4ccccc4c3)nn2)cc(OC)c1OC
Activity (SH-SY5Y [1]): inactive

Structure (SMILES): COc1cc(OC(F)(F)F)cc(-n2cc(C(=O)c3cc(OC)c(OC)c(OC)c3)nn2)c1
Activity (SH-SY5Y [1]): inactive

IC50 [6]: 1000 nM
Structure (SMILES): COc1ccc(/C=C/C(=O)c2cc(OC)c(OC)c(OC)c2)cc1O
viability at 10 µM (SH-SY5Y [1]): 17%
IC50 (SH-SY5Y [2]): 50 nM
Activity (SH-SY5Y [3]): 48%
Activity (SH-SY5Y [4]): 23%
Activity (SH-SY5Y [5]): 30%

Structure (SMILES): COc1ccc(-n2cc(C(=O)c3cc(OC)c(OC)c(OC)c3)nn2)cc1OC
Activity (SH-SY5Y [1]): inactive

Structure (SMILES): COc1ccc(C(=O)C#Cc2cc(OC)c(OC)c(OC)c2)cc1
viability at 10 µM (SH-SY5Y [1]): 20.4%
Activity (SH-SY5Y [3]): 18%
Activity (SH-SY5Y [4]): 76%
Activity (SH-SY5Y [5]): 8%

Structure (SMILES): COc1ccc(-c2[nH]nnc2C(=O)c2cc(OC)c(OC)c(OC)c2)cc1
viability at 10 µM (SH-SY5Y [1]): > 70%

Structure (SMILES): COc1ccc(-n2cc(C(=O)c3cc(OC)c(OC)c(OC)c3)nn2)c(OC)c1
Activity (SH-SY5Y [1]): inactive

Structure (SMILES): COc1ccc(-n2cc(C(=O)c3cc(OC)c(OC)c(OC)c3)nn2)cc1O
Activity (SH-SY5Y [1]): inactive

Structure (SMILES): COc1cc(C(=O)c2cn(-c3ccc(OC(F)(F)F)cc3)nn2)cc(OC)c1OC
Activity (SH-SY5Y [1]): inactive

Structure (SMILES): COc1cc(-n2cc(C(=O)c3cc(OC)c(OC)c(OC)c3)nn2)ccc1O
Activity (SH-SY5Y [1]): inactive

Structure (SMILES): COc1cccc(-n2cc(C(=O)c3cc(OC)c(OC)c(OC)c3)nn2)c1O
Activity (SH-SY5Y [1]): inactive

Structure (SMILES): COc1ccc(-n2cc(C(=O)c3cc(OC)c(OC)c(OC)c3)nn2)cc1
Activity (SH-SY5Y [1]): inactive

Structure (SMILES): COc1ccc(-n2cc(C(=O)c3cc(OC)c(OC)c(OC)c3)nn2)cc1F
Activity (SH-SY5Y [1]): inactive

Structure (SMILES): COc1ccc(-n2cc(C(=O)c3cc(OC)c(OC)c(OC)c3)nn2)cc1[N+](=O)[O-]
Activity (SH-SY5Y [1]): inactive

Structure (SMILES): COc1cc(C(=O)c2cn(-c3ccc4c(c3)OCO4)nn2)cc(OC)c1OC
Activity (SH-SY5Y [1]): inactive

Structure (SMILES): COc1cc(C(=O)c2cn(-c3cc(OC)c(OC)c(OC)c3)nn2)cc(OC)c1OC
Activity (SH-SY5Y [1]): inactive

Structure (SMILES): COc1ccc(C#CC(=O)c2cc(OC)c(OC)c(OC)c2)cc1
viability at 10 µM (SH-SY5Y [1]): 27.7%
Activity (SH-SY5Y [3]): 16%
Activity (SH-SY5Y [4]): 79%
Activity (SH-SY5Y [5]): 6%

Structure (SMILES): COc1cc(C(=O)c2cn(-c3cnc4ccccc4c3)nn2)cc(OC)c1OC
Activity (SH-SY5Y [1]): inactive

Structure (SMILES): COc1cc(OC)cc(-n2cc(C(=O)c3cc(OC)c(OC)c(OC)c3)nn2)c1
Activity (SH-SY5Y [1]): inactive

Structure (SMILES): COc1ccccc1-n1cc(C(=O)c2cc(OC)c(OC)c(OC)c2)nn1
Activity (SH-SY5Y [1]): inactive

Structure (SMILES): COc1ccc(-n2nnnc2C(=O)c2cc(OC)c(OC)c(OC)c2)cc1O
viability at 10 µM (SH-SY5Y [1]): 51.6%
Activity (SH-SY5Y [3]): 30%
Activity (SH-SY5Y [4]): 41%
Activity (SH-SY5Y [5]): 29%

Structure (SMILES): COc1ccc(C(=O)c2nn[nH]c2-c2cc(OC)c(OC)c(OC)c2)cc1
viability at 10 µM (SH-SY5Y [1]): > 70%

IC50 [6]: 1800 nM
Structure (SMILES): COc1ccc(/C=C(\C)C(=O)c2cc(OC)c(OC)c(OC)c2)cc1O
IC50 (SH-SY5Y [2]): 0.21 nM

Structure (SMILES): COc1cc(C(=O)c2cn(-c3cccc4ccccc34)nn2)cc(OC)c1OC
Activity (SH-SY5Y [1]): inactive
